CR mimetic SO = yeast age-related superoxide inhibition as caloric restriction mimetic | hit rate 0.18% among 330,000 | superoxide response (% of plate mean), % at 10 µM | S. cerevisiae aged cells, superoxide DHE fluorescence; stronger effect = lower value;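 active = superoxide response under a set limit, about three screen SD below normal, cut at about 65% in these data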;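 note: yeast aged for seven days with compound at 30 °C before DHE staining; 100% = average MFI of all compound-treated wells on the plate with controls excluded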
Lipid droplet = modulators of hepatic lipid droplet formation; AML12 mouse hepatocytes, oleate lipid droplets, BODIPY imaging; inhibition, % at 6.5 µM; hit rate 0.4% among 240,000; AID 1656;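 active = lipid droplet intensity inhibited by at least 50%, with more than 500 cells counted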
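Material: mouse AML12 hepatocyte cell line, fixed after treatment; Timing: compound with oleate, overnight; Technique: high-content imaging of BODIPY-stained droplets and DAPI nuclei; Probe or stimulus: oleate, 100 µM final; Dosing: compound at 6.5 µM only.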
SR-BI uptake up = enhances SR-BI lipid uptake from DiI-HDL | hit rate 0.096% among 320,000 | activation, % at 12.5 µM | CHO ldlA[mSR-BI] cells, DiI-HDL uptake fluorescence, 3 h; 100 = double the neutral-control signal;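 active = mean replicate activation of at least 60% and every replicate at or above 60%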;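 note: 0% = median plate neutral-control signal and 100% = twice that signal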
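Material: SR-BI-overexpressing, LDLR-lacking CHO cells; schedule: compound exposure 3 h, 37 °C; reagent: DiI-labelled HDL at 10 µg/mL final; technique: bottom-read fluorescence, 550/595 nm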
SR-BI DiI inh = inhibitors of mouse SR-BI mediated HDL lipid uptake; Q61009; ldlA[mSR-BI] CHO cells, DiI-HDL uptake fluorescence, 3 h; inhibition, % at 12.5 µM; hit rate 0.96% among 320,000; AID 488896;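 active = mean replicate inhibition of at least 70% and a set share of replicates each scoring 70 or more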;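 note: 0% = median of neutral control wells and 100% = median of positive control wells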
Target sequence (Q61009 whole entry, looked up): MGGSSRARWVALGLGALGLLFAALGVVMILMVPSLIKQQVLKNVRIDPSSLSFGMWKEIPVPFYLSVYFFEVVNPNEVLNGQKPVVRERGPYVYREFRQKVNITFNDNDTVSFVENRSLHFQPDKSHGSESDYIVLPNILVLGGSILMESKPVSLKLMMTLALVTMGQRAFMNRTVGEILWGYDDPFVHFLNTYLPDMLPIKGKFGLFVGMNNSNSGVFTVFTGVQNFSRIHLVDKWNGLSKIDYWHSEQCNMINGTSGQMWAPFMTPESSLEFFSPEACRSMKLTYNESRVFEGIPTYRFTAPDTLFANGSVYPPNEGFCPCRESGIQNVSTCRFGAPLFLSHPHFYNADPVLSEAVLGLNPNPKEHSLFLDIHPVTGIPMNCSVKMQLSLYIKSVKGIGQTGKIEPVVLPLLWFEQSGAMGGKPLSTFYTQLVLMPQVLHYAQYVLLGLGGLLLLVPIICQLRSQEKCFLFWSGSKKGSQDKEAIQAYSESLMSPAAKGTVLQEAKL
SMARCA2 activ = activators of SMARCA2 function. hit rate 1% among 370,000. MG213 cells, MMTV-luciferase reporter, dexamethasone, overnight. activation, % at 9.1 µM; in the data active = activation above about 7.8%;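 note: 0% = vehicle wells and 100% = reference activator wells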
AHR act = activators of human aryl hydrocarbon receptor | AHR-responsive luciferase reporter cells, luminescence | activation, % at 5 µM | hit rate 2.5% among 320,000; in the data active = activation above about 47%;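 note: 0% = vehicle wells and 100% = reference agonist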
SMARCA2 conf = confirmation of SMARCA2 (BRM) function activators; activation, % at 9.1 µM; shares compounds with SMARCA2 activ; MG213 cells, MMTV-luciferase with dexamethasone, luminescence, overnight; MG213 cells expressing E1A, Rb sequestered; DMSO wells 0%, reference activator 100%; AID 652260; hit rate 30% among 3,500;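 active = activation above its plate's cutoff, the mean activation of tested wells plus 3 SD, cut at about 7.9% in these data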
GAL4-VP16 Luc = GAL4-VP16 reporter activation counter-screen | HEK293 GAL4-VP16 pG5luc reporter, luciferase luminescence; scaled: DMSO wells 0%, SAHA wells 100% | hit rate 41% among 3,500 | shares compounds with SMARCA2 activ | activation, % at 9.1 µM | AID 686939;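 active = activation above the solvent-only control well mean plus 3 SD, averaged across control plates, cut at about 5.2% in these data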
* = called active by the depositor. This is a sample that favours compounds with a hit; in the whole collection about 4.3% have one here.

How did O=[N+]([O-])c1cnc(Sc2ccncn2)s1 do in these assays?
CR mimetic SO: 112; Lipid droplet: -4; SR-BI uptake up: 24; SR-BI DiI inh: -24; SMARCA2 activ: 12*; AHR act: -4; SMARCA2 conf: -15; GAL4-VP16 Luc: 5.5*

What do the screens show for `COc1ccccc1-c1nnc(Nc2nc3c(OC)cccc3s2)o1`?
CR mimetic SO: 101; Lipid droplet: inconclusive; SR-BI uptake up: -40; SR-BI DiI inh: 40; SMARCA2 activ: 15*; AHR act: 111*; SMARCA2 conf: 6; GAL4-VP16 Luc: 24*

Results for O=C1c2nc3cc(-c4ccco4)[nH]n3c(=O)c2CN1C1CCCCC1 ?
CR mimetic SO: 119; Lipid droplet: 8; SMARCA2 activ: 11*; AHR act: 0; SMARCA2 conf: -2; GAL4-VP16 Luc: 2

How did Cn1c(=O)c2[nH]c(SCC(=O)NCCc3cccc(F)c3)nc2n(C)c1=O do in these assays?
SMARCA2 activ: -3

What do the screens show for `Cc1nnc(Sc2cc(NCCCO)c([N+](=O)[O-])c3nonc23)s1`?
Lipid droplet: -6; SR-BI uptake up: 21; SR-BI DiI inh: -21; SMARCA2 activ: 10*; SMARCA2 conf: -14; GAL4-VP16 Luc: 1

Results for CC(C)(C)N1C(=O)c2ccccc2NC(=O)N1Cc1ccccc1 ?
CR mimetic SO: 97; Lipid droplet: 3; SR-BI uptake up: 5; SR-BI DiI inh: -5; SMARCA2 activ: 4; AHR act: 2

How did CCCCC(=O)N(Cc1ccccc1)c1ccccc1C(=O)Nc1cc(OC)ccc1OC do in these assays?
SMARCA2 activ: -6

How did COC(=O)c1cc(-c2ccc(Cl)s2)c(=O)n2c1CCC2 do in these assays?
SMARCA2 activ: 0

What do the screens show for `CCNC(=O)COc1ccc(CC)cc1`?
CR mimetic SO: 95; Lipid droplet: 3; SR-BI uptake up: 20; SR-BI DiI inh: -20; SMARCA2 activ: 8.1*; AHR act: 17; SMARCA2 conf: 8.0*; GAL4-VP16 Luc: 2

Results for Nc1ccc(O)c2c(=O)cc(-c3ccccc3Cl)oc12 ?
CR mimetic SO: 96; Lipid droplet: -4; SR-BI uptake up: -47; SR-BI DiI inh: 47; SMARCA2 activ: 8.1*; AHR act: 20; SMARCA2 conf: 7; GAL4-VP16 Luc: 11*

How did Cc1ccc(S(=O)(=O)N2CCCC2C(c2ccccc2O)c2cn(C)c3ccccc23)cc1 (stereo unspecified) do in these assays?
SMARCA2 activ: -5

Results for O=C(O)CCCC[n+]1ccccc1 ?
SMARCA2 activ: 0

How did COc1cccc(CNC(=O)C2CCC(CNS(=O)(=O)c3cccc4cccnc34)CC2)c1OC (stereo unspecified) do in these assays?
SMARCA2 activ: -1

What do the screens show for `CCOC(=O)c1cccc(NC(=O)CN(C)S(=O)(=O)c2cc(OC)ccc2OC)c1`?
SMARCA2 activ: -2

Results for COc1cccc(C2N=C(c3ccccc3C)NO2)c1OC (stereo unspecified) ?
CR mimetic SO: 107; Lipid droplet: -6; SMARCA2 activ: 8.0*; AHR act: 15; SMARCA2 conf: 4; GAL4-VP16 Luc: 3

How did CCOc1ccc2nc(C)cc(Nc3cccc([N+](=O)[O-])c3)c2c1 do in these assays?
CR mimetic SO: 97; Lipid droplet: 15; SR-BI uptake up: -58; SR-BI DiI inh: 58; SMARCA2 activ: 14*; AHR act: 39; SMARCA2 conf: 32*; GAL4-VP16 Luc: 3

Bioassay records as filed in PubChem.
